Reference: ChEMBL document CHEMBL1914422, “Activation of the c-Jun N-terminal kinase/activating transcription factor 3 (ATF3) pathway characterizes effective arylated diazeniumdiolate-based nitric oxide-releasing anticancer prodrugs” (J Med Chem, 2011)
Calls of active or inactive are those of the source. No cut-off for these calls is given here.

Tests used:
NCI-H2122 = experiment: Antiproliferative activity against human NCI-H2122 cells after 72 hrs by MTT assay; assay type: functional, cell-based; conditions: NCI-H2122, 72 h
Procedure, shortened: (§1)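 Compounds (10 mM DMSO stocks, final DMSO ≤0.1%) added at increasing concentrations in PBS, incubated 72 h at 37 °C. MTT read-out, six repeats per concentration, at least two independent experiments.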

[1] = Antiproliferative activity against human NCI-H1373 cells after 72 hrs by MTT assay; assay type: functional, cell-based; conditions: NCI-H1373, 72 h; procedure, shortened: as §1
[2] = Chemical stability of the compound in aqueous phosphate buffered saline assessed as half life at pH 7.4 in presence of 4 mM glutathione; assay type: physicochemical; conditions: gsh
[3] = Activation of JNK phosphorylation at Thr183 and Tyr185 in human NCI-H1703 cells at 1 uM within 30 mins by Western blot analysis; assay type: cell-based
NCI-H441 = experiment: Antiproliferative activity against human NCI-H441 cells after 72 hrs by MTT assay; assay type: functional, cell-based; conditions: NCI-H441, 72 h; procedure, shortened: as §1
[4] = Antiproliferative activity against human NCI-H1944 cells after 72 hrs by MTT assay; assay type: functional, cell-based; conditions: NCI-H1944, 72 h; procedure, shortened: as §1
NCI-H1703 [5] = experiment: Antiproliferative activity against human NCI-H1703 cells after 72 hrs by MTT assay; assay type: functional, cell-based; conditions: NCI-H1703, 72 h; procedure, shortened: as §1
[6] = Activation of JNK phosphorylation in human NCI-H1703 cells assessed as increase in ATF3 protein level at 1 uM within 2 hrs by Western blot analysis in presence of JNK inhibitor 1,9-pyrozoloanthrone; assay type: cell-based
Procedure, shortened: (§2)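 Before compound exposure (1 μM), H1703 cells received the JNK inhibitor 1,9-pyrazoloanthrone at 50 μM for 30 min. Phosphorylated JNK, ATF2 and c-jun, and ATF3 protein, then detected by Western blot. Representative blots shown.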

Mus musculus [7] = experiment: Toxicity in human NCI-H1703 cells xenografted athymic NCr nu/nu Charles river mouse assessed as change in body weight at 6 umol/kg, iv administered 3 times a week for 3 weeks (reference value: 22.5 +/- 0.4g); assay type: organism-based; conditions: in vivo, 504 h
NCI-H1703 [8] = experiment: Induction of apoptosis in human NCI-H1703 cells assessed as caspase 3 activation after 1 to 6 hrs by Western blot analysis; assay type: functional, cell-based
NCI-H1703 [9] = experiment: Antitumor activity against human NCI-H1703 cells xenografted in NCr nu/nu Charles river mouse assessed as tissue death in tumor at 6 umol/kg, iv administered 3 times a week for 3 weeks by H and E staining method relative to control; assay type: functional, organism-based
Procedure, shortened: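 Female athymic NCr-nu/nu mice, 7 weeks old, received 5×10^6 H1703 cells s.c. in the flank. Tumors excised 2 h after the last dose, H&E stained, and scored for areas of cell death against vehicle controls.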

[10] = Activation of JNK phosphorylation in human NCI-H1703 cells assessed as c-jun phosphorylation at Ser63 at 1 uM by Western blot analysis; assay type: cell-based
Procedure, shortened: (§3)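 Lysates immunoblotted with phospho-specific antibodies against SEK1/MKK4, SAPK/JNK, ATF2 and c-jun. Membranes reprobed for total SAPK/JNK as loading control. Representative blots shown.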

[11] = Activation of JNK phosphorylation in human NCI-H1703 cells assessed as c-jun phosphorylation at Ser63 at 1 uM pretreated for 30 mins by Western blot analysis in presence of JNK inhibitor 1,9-pyrazoloanthrone; assay type: cell-based; procedure, shortened: as §2
NCI-H1703 [12] = experiment: Induction of apoptosis in human NCI-H1703 cells assessed as caspase 3 cleavage at 1 uM pretreated with ATF3 siRNA for 48 hrs before compound challenge measured after 8 hrs by Western blot analysis; assay type: functional, cell-based
Procedure, shortened: (§4)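 H1703 cells at 60% confluence transfected with ATF3 siRNA, nonsilencing siRNA or reagent only (mock). After 48 h, cells treated with 1 μM compound or equal-volume DMSO for 8 h, then lysed. Western blots probed for ATF3, cleaved PARP p85 and cleaved caspase-3, with β-actin as loading control.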

NCI-H1703 [13] = experiment: Induction of apoptosis in human NCI-H1703 cells assessed as PARP p85 cleavage at 1 uM pretreated with ATF3 siRNA for 48 hrs before compound challenge measured after 8 hrs by Western blot analysis; assay type: functional, cell-based; procedure, shortened: as §4
[14] = biological target: T1, Dual specificity mitogen-activated protein kinase kinase 4 (Homo sapiens) (UniProt P45985); experiment: Activation of SEK1 phosphorylation at Thr261 in human NCI-H1703 cells at 1 uM by Western blot analysis; assay type: cell-based; procedure, shortened: as §3
T1 sequence (whole entry): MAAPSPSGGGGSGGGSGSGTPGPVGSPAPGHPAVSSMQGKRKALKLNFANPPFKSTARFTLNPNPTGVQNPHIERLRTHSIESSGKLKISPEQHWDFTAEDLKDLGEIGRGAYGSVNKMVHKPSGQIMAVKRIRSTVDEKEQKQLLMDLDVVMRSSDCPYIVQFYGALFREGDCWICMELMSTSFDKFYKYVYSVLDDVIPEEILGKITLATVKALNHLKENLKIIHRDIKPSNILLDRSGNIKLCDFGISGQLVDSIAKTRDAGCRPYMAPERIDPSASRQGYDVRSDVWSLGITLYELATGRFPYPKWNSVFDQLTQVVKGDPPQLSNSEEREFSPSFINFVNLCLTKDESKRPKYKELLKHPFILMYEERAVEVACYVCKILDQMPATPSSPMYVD

Mus musculus [15] = experiment: Induction of JNK phosphorylation in human NCI-H1703 cells xenografted NCr nu/nu Charles river mouse tumor assessed as increase in ATF3 protein level at 6 umol/kg, iv administered 3 times a week for 3 weeks by immunohistochemical analysis; assay type: functional, organism-based
[16] = Activation of JNK phosphorylation in human NCI-H1703 cells assessed as ATF2 phosphorylation at Thr71 at 1 uM by Western blot analysis; assay type: cell-based; procedure, shortened: as §3
Mus musculus [17] = experiment: Induction of JNK phosphorylation in human NCI-H1703 cells xenografted NCr nu/nu Charles river mouse tumor at 6 umol/kg, iv administered 3 times a week for 3 weeks by immunohistochemical analysis; assay type: functional, organism-based
[18] = Activation of JNK phosphorylation at Thr183 and Tyr185 in human NCI-H1703 cells at 1 uM pretreated for 1 hr measured after 30 mins by Western blot analysis in presence of ROS scavenger tiron
[19] = Activation of JNK phosphorylation in human NCI-H1703 cells assessed as increase in ATF3 mRNA level at 5 uM after 1.5 hrs by quantitative real-time PCR analysis relative to control; assay type: cell-based
Procedure, shortened: (§5)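 Cells were H1703 treated with compound or DMSO control. Total RNA was isolated and residual genomic DNA removed. ATF3 mRNA was measured by quantitative RT-PCR with β-actin as internal control. Reported as mean ± SE.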

[20] = Activation of JNK phosphorylation in human NCI-H1703 cells assessed as increase in ATF3 protein level at 1 uM by Western blot analysis; assay type: cell-based
[21] = Activation of JNK phosphorylation in human NCI-H1703 cells assessed as increase in ATF3 protein level at 1 uM within 2 hrs by Western blot analysis; assay type: cell-based
NCI-H1703 [22] = experiment: Induction of apoptosis in human NCI-H1703 cells assessed as PARP cleavage after 1 to 6 hrs by Western blot analysis; assay type: functional, cell-based
[23] = Activation of JNK phosphorylation in human NCI-H1703 cells assessed as increase in ATF3 mRNA level at 1 uM after 1.5 hrs by quantitative real-time PCR analysis relative to control; assay type: cell-based; procedure, shortened: as §5
NCI-H1703 [24] = experiment: Induction of apoptosis in human NCI-H1703 cells assessed as caspase 7 activation after 1 to 6 hrs by Western blot analysis; assay type: functional, cell-based
NCI-H1703 [25] = experiment: Antitumor activity against human NCI-H1703 cells xenografted in athymic NCr Charles river nu/nu mouse assessed as reduction of tumor weight at 6 umol/kg, iv administered 3 times a week for 3 weeks relative to vehicle treated control; assay type: functional; design: scale not given: the % may be the effect or the level left
Procedure, shortened: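 H1703 cells (5×10^6) injected s.c. into the flank of 7-week-old female athymic NCr-nu/nu mice. Dosing began once tumors reached at least 2×2×2 mm (typically 4 weeks). Body weight recorded before each injection. Mice sacrificed 2 h after the last dose and tumors excised and weighed. 13–15 mice/group; Mann-Whitney test; mean ± SE.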

[26] = Activation of JNK phosphorylation in human NCI-H1703 cells assessed as ATF2 phosphorylation at Thr71 at 1 uM pretreated for 30 mins by Western blot analysis in presence of JNK inhibitor 1,9-pyrazoloanthrone; assay type: cell-based; procedure, shortened: as §2
NCI-H1703 [27] = experiment: Upregulation of ATF3 expression in human NCI-H1703 cells at 1 uM pretreated with ATF3 siRNA for 48 hrs before compound challenge measured after 8 hrs by Western blot analysis; assay type: functional, cell-based; procedure, shortened: as §4
NCI-H1703 [28] = experiment: Antitumor activity against human NCI-H1703 cells xenografted in athymic NCr Charles river nu/nu mouse assessed as reduction of tumor growth at 6 umol/kg, iv administered 3 times a week for 3 weeks relative to vehicle treated control; assay type: functional, organism-based
Procedure, shortened: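 H1703 xenografts (5×10^6 cells s.c., flank) in 7-week-old female athymic NCr-nu/nu mice, treated from tumor size ≥2×2×2 mm. Mice killed 2 h after the last dose; tumors excised and weighed. 13–15 mice/group; Mann-Whitney test against vehicle.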

NCI-H1703 [29] = experiment: Induction of apoptosis in human NCI-H1703 cells assessed as apoptotic cells at 1 uM after 6 hrs by FACS analysis (reference value: 0.05%); assay type: functional
NCI-H1703 [30] = experiment: Cell cycle arrest in human NCI-H1703 cells assessed as accumulation at G2 phase at 1 uM after 6 hrs by FACS analysis (reference value: 8%); assay type: functional

SMILES: CCOC(=O)N1CCCN(/[N+]([O-])=N/Oc2cc(OC)c([N+](=O)[O-])cc2[N+](=O)[O-])CC1
- IC50 (NCI-H2122): 10000 nM
- IC50 [1]: 3080 nM
- t1/2 [2]: 59.6 min
- Activity [3]: inactive
- IC50 (NCI-H441): 3150 nM
- IC50 [4]: > 10000 nM
- IC50 (NCI-H1703 [5]): 1820 nM

SMILES: CCOC(=O)N1CCN(/[N+]([O-])=N/Oc2cc(OC)c([N+](=O)[O-])cc2[N+](=O)[O-])CC1
- IC50 (NCI-H2122): 5780 nM
- IC50 [1]: 2100 nM
- t1/2 [2]: 38.6 min
- Activity [3]: inactive
- IC50 (NCI-H441): 2500 nM
- IC50 [4]: > 10000 nM
- IC50 (NCI-H1703 [5]): 1570 nM

SMILES: CCOC(=O)N1CCN(/[N+]([O-])=N/Oc2ccc([N+](=O)[O-])cc2[N+](=O)[O-])CC1
- IC50 (NCI-H2122): 3170 nM
- Activity [6]: inactive
- Activity (Mus musculus [7]): 24.9 g
- Activity (NCI-H1703 [8]): Active
- Activity (NCI-H1703 [9]): Active
- Activity [10]: Active
- Activity [11]: inactive
- Activity (NCI-H1703 [12]): inactive
- Activity (NCI-H1703 [13]): inactive
- Activity [14]: Active
- Activity (Mus musculus [15]): Active
- IC50 [1]: 860 nM
- Activity [16]: Active
- Activity (Mus musculus [17]): Active
- Activity [18]: inactive
- fold change (FC) [19]: 10
- Activity [20]: tde
- Activity [21]: Active
- Activity (NCI-H1703 [22]): Active
- fold change (FC) [23]: 8
- Activity (NCI-H1703 [24]): Active
- Activity (NCI-H1703 [25]): 49%
- Activity [26]: inactive
- Activity (NCI-H1703 [27]): inactive
- Activity [3]: Active
- growth inhibition (GI) (NCI-H1703 [28]): Active
- IC50 (NCI-H441): 940 nM
- Activity (NCI-H1703 [29]): 14.4%
- Activity (NCI-H1703 [30]): 37%
- IC50 [4]: > 10000 nM
- IC50 (NCI-H1703 [5]): 570 nM
